From ChEMBL document CHEMBL5576140, “Computational Design of Pore-Forming Peptides with Potent Antimicrobial and Anticancer Activities” (J Med Chem, 2024)
Active and inactive are the calls of the source. The calls are words filed in the database; no cut-off is given here.

Columns and labels:
[1] = Hemolytic activity against human RBC incubated for 1 hr by microplate reader analysis; type: toxicity, cell-based, Erythrocyte; conditions: red blood cells (erythrocytes)
How it was run: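 Human red blood cells exposed to peptides up to 50 μM; hemolysis measured, IC50 derived where reached.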

[2] = tested on: Staphylococcus aureus; test: Antimicrobial activity against Staphylococcus aureus NE1740 harboring single transposon insertion mutation in staphopain A at 30 uM incubated for 18 hrs relative to control; type: functional
How it was run: (§1)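 CA-MRSA USA300 LAC derivative JE2 and single transposon insertion mutants derived from JE2, each lacking an extracellular protease gene, were exposed to peptides up to 30 μM. The read-out was percent growth inhibition. Peptides were dissolved in PBS, and tests were run in triplicate.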

[3] = tested on: Staphylococcus aureus; test: Antimicrobial activity against Staphylococcus aureus NE163 harboring single transposon insertion mutation in aureolysin at 30 uM incubated for 18 hrs relative to control; type: functional; how it was run: as §1
[4] = tested on: Staphylococcus aureus; test: Antimicrobial activity against Staphylococcus aureus NE1506 harboring single transposon insertion mutation in V8 protease at 30 uM incubated for 18 hrs relative to control; type: functional; how it was run: as §1
[5] = tested on: Staphylococcus aureus; test: Antimicrobial activity against Staphylococcus aureus NE934 harboring single transposon insertion mutation in staphopain B at 30 uM incubated for 18 hrs relative to control; type: functional; how it was run: as §1
[6] = Stability in simulated pore POPC lipid bilayer membrane; type: physicochemical
How it was run: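 Coarse-grained MD with the "scaled" Martini force field, peptides in POPC membrane, 51 μs. Counts transmembrane peptides at 51 μs. Water beads within 2 nm vertically of membrane centre and peptide–peptide interaction energy averaged over 48–51 μs. Contacts (salt bridge or stacking) scored below 0.8 nm and called stable if present ≥50% of the time.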

[7] = tested on: Escherichia coli; test: Antimicrobial activity against Escherichia coli TOP10 incubated for 24 hrs by broth microdilution assay; type: functional
[8] = tested on: Staphylococcus carnosus; test: Antimicrobial activity against Staphylococcus carnosus CCM 4838T incubated for 24 hrs by broth microdilution assay; type: functional
[9] = tested on: Klebsiella pneumoniae; test: Depolarization of cytoplasmic membrane in Klebsiella pneumoniae ATCC 13883 at MIC measured for 45 mins by DiSC3-(5) dye based assay; type: functional, organism-based
How it was run: (§2)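 Bacteria loaded with membrane-potential dye DiSC3-(5), then treated with peptide at its MIC for the respective strain; depolarization read as rise in dye fluorescence; polymyxin B and levofloxacin as reference antibiotics.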

[10] = tested on: Escherichia coli; test: Depolarization of cytoplasmic membrane in Escherichia coli ATCC 11775 at MIC measured for 45 mins by DiSC3-(5) dye based assay; type: functional, organism-based; how it was run: as §2
[11] = tested on: Acinetobacter baumannii; test: Antimicrobial activity against colistin/meropenem-resistant Acinetobacter baumannii GSAB 164 incubated for 18 to 20 hrs by broth microdilution assay; type: functional; conditions: time 18-20 hrs
How it was run: (§3)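 Broth microdilution assay. MIC was taken as the lowest peptide concentration that inhibited visible growth of the bacteria. Peptides were dissolved in PBS, and experiments were run in triplicate.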

[12] = tested on: Enterococcus faecium; test: Depolarization of cytoplasmic membrane in Enterococcus faecium ATCC 700221 at MIC measured for 45 mins by DiSC3-(5) dye based assay; type: functional, organism-based; how it was run: as §2
[13] = Toxicity in immunosuppressed Balb/c mouse excisional dorsal wound infection model infected with Acinetobacter baumannii NCTC 13301 assessed as body weight loss at about 10 mg/kg treated for 7 days once daily measured after 45 days; type: organism-based; conditions: in vivo, 1080 h, time 45 day
How it was run: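 Excisional dorsal wound model in immunosuppressed mice infected with 5 × 10⁴ cells per mL of A. baumannii. Treated, PBS-treated and untreated groups were compared. Body weight and survival were followed for 45 days.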

[14] = Toxicity in neutropenic CD-1 mouse deep thigh infection model infected with Acinetobacter baumannii ATCC 19606 assessed as body weight change at 0.17 mg/kg, ip measured after 4 days; type: organism-based; conditions: in vivo, 96 h, time 4 day
How it was run: (§4)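 Neutropenic mice infected intramuscularly in the right thigh with 10⁶ cells per mL of A. baumannii ATCC 19606. […] Body weight monitored for toxicity. Euthanasia 4 days post-infection (day 8). n = 6 per group, from three inocula.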

[15] = tested on: Pseudomonas aeruginosa; test: Depolarization of cytoplasmic membrane in Pseudomonas aeruginosa PAO1 at MIC measured for 45 mins by DiSC3-(5) dye based assay; type: functional, organism-based; how it was run: as §2
[16] = tested on: Staphylococcus aureus; test: Depolarization of cytoplasmic membrane in Staphylococcus aureus ATCC 12600 at MIC measured for 45 mins by DiSC3-(5) dye based assay; type: functional, organism-based; how it was run: as §2
[17] = tested on: Mus musculus; test: Induction of wound healing activity in immunosuppressed Balb/c mouse excisional dorsal wound infection model infected with Acinetobacter baumannii NCTC 13301 assessed as decrease in serocellular crust at about 10 mg/kg treated for 7 days once daily measured after 20 days; type: functional, organism-based; conditions: time 20.0 day
[18] = Toxicity against reconstructed human skin model assessed as irritation at 50 uM incubated for 1 hr followed by compound washout measured after 42 hrs by MTT assay; type: tissue-based, Skin of body
How it was run: (§5)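 Reconstructed human epidermis with stratum corneum, per OECD TG 439 skin irritation guideline. Tissues exposed 1 h to peptide at 50 μM, then 42 h post-treatment incubation. Viability read by MTT. Controls were SDS and melittin.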

[19] = tested on: Lipid bilayer; test: Induction of pore formation in POPC/POPG SLBs at 1 uM measured for 2 hrs by real-time AFM analysis; conditions: filed as activator
How it was run: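 Real-time AFM topography of supported lipid bilayers of POPC:POPG 1:1 mol/mol, checked defect-free and vesicle-free before peptide addition. P:L 1:500, final peptide 1 μM. Images at 1 × 1 μm², 400 × 400 nm² and 200 × 200 nm², height scale 2 nm. Pores followed over 2 h.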

[20] = Toxicity in immunosuppressed Balb/c mouse excisional dorsal wound infection model infected with Acinetobacter baumannii NCTC 13301 assessed as decrease in animal survival at about 10 mg/kg treated for 7 days once daily measured after 45 days; type: organism-based; conditions: in vivo, 1080 h, time 45 day
[21] = Stability in human serum assessed as half life at 10 mg/ml by UPLC-MS analysis; type: ADME, cell-free
How it was run: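 Peptides dissolved in PBS and incubated in 25% human serum. Intact peptide remaining followed over time to at least 6 h; half-life taken as time to 50% stability.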

[22] = tested on: Mus musculus; test: Induction of wound healing activity in immunosuppressed Balb/c mouse excisional dorsal wound infection model infected with Acinetobacter baumannii NCTC 13301 assessed as reduction in wound expansion at about 10 mg/kg treated for 7 days once daily; type: functional, organism-based; conditions: time 7.0 day
[23] = tested on: Klebsiella pneumoniae; test: Induction of outer membrane permeabilization in Klebsiella pneumoniae ATCC 13883 measured for 20 mins by NPN uptake assay; type: functional, organism-based
How it was run: (§6)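 Outer-membrane permeabilization of Gram-negative bacteria read as rise in fluorescence of the lipophilic dye NPN, which enters only when outer-membrane integrity is compromised. Peptides applied at their MIC against the respective strain; polymyxin B and levofloxacin as reference antibiotics. Triplicates.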

[24] = tested on: Acinetobacter baumannii; test: Induction of outer membrane permeabilization in Acinetobacter baumannii ATCC 19606 measured for 20 mins by NPN uptake assay; type: functional, organism-based
[25] = Toxicity against reconstructed human skin model assessed as tissue viability at 50 uM incubated for 1 hr followed by compound washout measured after 42 hrs by MTT assay; type: tissue-based, Skin of body; conditions: read-out: Activity; how it was run: as §5
[26] = tested on: Acinetobacter baumannii; test: Anti-infective activity against Acinetobacter baumannii ATCC 19606 infected in neutropenic CD-1 mouse deep thigh infection model assessed as reduction in bacterial load at 0.17 mg/kg, ip measured after 4 days; type: functional, organism-based; conditions: time 4.0 day
How it was run: (§7)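 Neutropenic mice infected intramuscularly in right thigh with 10⁶ cells per mL A. baumannii ATCC 19606; single intraperitoneal peptide dose at 10× MIC; bacterial load determined 4 days after treatment (euthanized day 8); n = 6 per group from three inocula; one-way ANOVA with Dunnett's test versus untreated.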

[27] = tested on: Escherichia coli; test: Antimicrobial activity against Escherichia coli ATCC 25922 incubated for 18 to 20 hrs by broth microdilution assay; type: functional; conditions: time 18-20 hrs; how it was run: as §3
[28] = tested on: Mus musculus; test: Induction of wound healing activity in immunosuppressed Balb/c mouse excisional dorsal wound infection model infected with Acinetobacter baumannii NCTC 13301 assessed as reduction in necrosis of epidermal tissue at wound edges at about 10 mg/kg treated for 7 days once daily; type: functional, organism-based; conditions: time 7.0 day
[29] = tested on: Pseudomonas aeruginosa; test: Induction of outer membrane permeabilization in Pseudomonas aeruginosa PAO1 measured for 20 mins by NPN uptake assay; type: functional, organism-based; how it was run: as §6
[30] = tested on: Escherichia coli; test: Induction of outer membrane permeabilization in Escherichia coli ATCC 11775 measured for 20 mins by NPN uptake assay; type: functional, organism-based
[31] = tested on: Acinetobacter baumannii; test: Antimicrobial activity against Acinetobacter baumannii CIP7010 incubated for 16 to 20 hrs; type: functional; conditions: time 16-20 hrs; how it was run: as §3
[32] = tested on: Escherichia coli; test: Antimicrobial activity against Escherichia coli TOP10 at pH 6 to 8; type: functional, organism-based
How it was run: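 E. coli TOP10 broth microdilution with growth medium at pH 8 and pH 6; MIC taken as lowest concentration inhibiting visible growth.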

[33] = tested on: Acinetobacter baumannii; test: Depolarization of cytoplasmic membrane in Acinetobacter baumannii ATCC 19606 at MIC measured for 45 mins by DiSC3-(5) dye based assay; type: functional, organism-based; how it was run: as §2
[34] = tested on: Acinetobacter baumannii; test: Anti-infective activity against Acinetobacter baumannii ATCC 19606 infected in neutropenic CD-1 mouse deep thigh infection model assessed as reduction in bacterial load at 0.18 mg/kg, ip measured after 4 days; type: functional, organism-based; conditions: time 4.0 day; how it was run: as §7
[35] = Toxicity in neutropenic CD-1 mouse deep thigh infection model infected with Acinetobacter baumannii ATCC 19606 assessed as body weight change at 0.18 mg/kg, ip measured after 4 days; type: organism-based; conditions: in vivo, 96 h, time 4 day; how it was run: as §4

## H-KKKKLKKILKKLFQFINQLDNQLQDIKQNK-OH
[1]
  IC50 at 1 h: > 50 µM

## H-KKKKLKKLLKKLFQFLNQLDNQLQDLKQNK-NH2
[2]
  inhibition at 30 µM: < 45%
[3]
  inhibition at 30 µM: < 45%
[4]
  inhibition at 30 µM: < 45%
[5]
  inhibition at 30 µM: < 45%

## H-KKKKLKKILKKLWQWINQLDNQLQDIKQNK-NH2
[1]
  IC50 at 1 h: > 50 µM

## H-KKKKLKKILKKLFQFINQLDNQLQDFKQNK-OH
[1]
  IC50 at 1 h: > 50 µM
[6]
  Stability: Stable

## H-KKKKMKKMMKKMFQFMNQMDNQMQDMKQNK-NH2
[7]
  MIC: > 50 µM
[2]
  inhibition at 30 µM: < 45%
[3]
  inhibition at 30 µM: < 45%
[4]
  inhibition at 30 µM: < 45%
[5]
  inhibition at 30 µM: < 45%

## H-KKKKIKKIIKKIFQFINQIDNQIQDIKQNK-NH2
[2]
  inhibition at 30 µM: < 45%
[3]
  inhibition at 30 µM: < 45%
[4]
  inhibition at 30 µM: < 45%
[5]
  inhibition at 30 µM: < 45%
[8]
  MIC: > 50 µM

## H-KKKKLKKILKKLFQFINQLDNQLQDIKKKK-NH2
[9]
  Activity: Active
[1]
  IC50 at 1 h: > 50 µM
[10]
  Activity: Active
[11]
  MIC: 1 µM
[12]
  Activity: Active
[13]
  Activity: Toxic
[14]
  Activity: Non-Toxic
[2]
  inhibition at 30 µM: < 45%
[3]
  inhibition at 30 µM: < 45%
[15]
  Activity: Active
[16]
  Activity: Active
[4]
  inhibition at 30 µM: < 45%
[5]
  inhibition at 30 µM: < 45%
[17]
  Activity: inactive
[18]
  Activity: Non-Toxic
[19]
  Activity: Active
[20]
  Activity: Toxic
[21]
  half-life at 10 mg/ml: > 6 h
[22]
  Activity: Active
[23]
  Activity: Active
[24]
  Activity: inactive
[25]
  viability at 1 h, 50 µM: 100%
[26]
  Activity: inactive
[27]
  MIC: 1 µM
[28]
  Activity: Active
[29]
  Activity: Active
[30]
  Activity: Active
[31]
  MIC: 0.5 µM
[32]
  Activity: Active
[33]
  Activity: Active

## H-KKKKVKKVVKKVFQFVNQVDNQVQDVKQNK-NH2
[7]
  MIC: > 50 µM
[2]
  inhibition at 30 µM: < 45%
[3]
  inhibition at 30 µM: < 45%
[4]
  inhibition at 30 µM: < 45%
[5]
  inhibition at 30 µM: < 45%
[8]
  MIC: > 50 µM

## H-KKKKKLKKILKKLFQFINQLDNQLQDIKKKKK-OH
[9]
  Activity: Active
[1]
  IC50 at 1 h: > 50 µM
[34]
  Activity: inactive
[10]
  Activity: Active
[12]
  Activity: Active
[2]
  inhibition at 30 µM: < 45%
[3]
  inhibition at 30 µM: < 45%
[15]
  Activity: Active
[16]
  Activity: Active
[35]
  Activity: Non-Toxic
[4]
  inhibition at 30 µM: < 45%
[5]
  inhibition at 30 µM: < 45%
[18]
  Activity: Non-Toxic
[21]
  half-life at 10 mg/ml: > 6 h
[23]
  Activity: Active
[24]
  Activity: inactive
[25]
  viability at 1 h, 50 µM: 100%
[29]
  Activity: Active
[30]
  Activity: Active
[33]
  Activity: Active

## H-KKKKLRRILRRLFQFINQLDNQLQDIKQNK-NH2
[1]
  IC50 at 1 h: 49 µM
